This is a sample that favours compounds with a hit; in the whole collection about 1.8% have one here.
ABHD4 inh – inhibitors of mouse ABHD4. Q8VD66. purified mABHD4, FP-Rh probe fluorescence polarization. inhibition, % at 8.92 µM. 370,000 compounds, 0.54% hits. AID 720543;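 active = inhibition exceeding the mean over every tested compound plus 3 SD, cut at about 30% in these data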;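 note: 0% = plate median of compound wells and 100% = S159A mutant with DMSO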
Target sequence (Q8VD66 whole entry, looked up): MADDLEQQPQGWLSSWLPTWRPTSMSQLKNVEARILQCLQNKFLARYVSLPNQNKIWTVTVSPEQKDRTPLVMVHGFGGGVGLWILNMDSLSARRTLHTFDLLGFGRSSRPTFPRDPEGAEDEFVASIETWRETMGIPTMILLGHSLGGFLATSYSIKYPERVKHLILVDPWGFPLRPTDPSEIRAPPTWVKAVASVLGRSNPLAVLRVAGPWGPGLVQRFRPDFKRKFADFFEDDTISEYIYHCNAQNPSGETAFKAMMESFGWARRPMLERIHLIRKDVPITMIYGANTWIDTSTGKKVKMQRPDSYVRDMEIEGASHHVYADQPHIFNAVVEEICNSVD
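Doses – 8.92 µM, single dose · Material – wild-type mouse ABHD4 protein · Replication – single well per compound (singlicate) · Measure – percent inhibition of probe binding, normalized to plate controls · Schedule – 45 min compound pre-incubation plus 60 min probe step, 25 °C · Detection – fluorescence polarization with parallel and perpendicular emission, 525/598 nm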
Fam108B inh – Fam108B inhibition, counter-screen for RBBP9 inhibitors; recombinant Fam108B, FP-Rh probe fluorescence polarization; inhibition, % at 9.51 µM; 300,000 compounds, 0.33% hits; AID 1947;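 active = inhibition above the screen mean inhibition plus 3 SD, computed separately per campaign, cut at about 18% in these data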;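 note: inhibitors lower polarization as less probe binds the enzyme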
TCR CD3 inh – blocks the human TCR-CD3 interaction. TAMRA-labeled TCR probe fluorescence, biochemical. inhibition, % at 9.4 µM. 360,000 compounds, 0.37% hits; in the data active = inhibition above about 19%;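 note: recombinant mutant TCR 2C K166C tagged with TAMRA read by polarization; 0% = receptor in buffer alone and 100% = receptor with positive control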
PME-1 inh – PME-1 (human) inhibition | Q9Y570 | recombinant PME-1, FP-Rh probe fluorescence polarization | inhibition, % at 5.9 µM | 320,000 compounds, 0.53% hits;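 active = inhibition above the campaign mean of all compounds plus 3 SD, cut at about 26% in these data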;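 note: competitive labeling of PME-1 active site by serine hydrolase directed probe; 0% = PME-1 with DMSO and 100% = wells lacking PME-1 enzyme; inhibitors block probe labeling so polarization falls and inhibition rises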
Target sequence (Q9Y570 whole entry, looked up): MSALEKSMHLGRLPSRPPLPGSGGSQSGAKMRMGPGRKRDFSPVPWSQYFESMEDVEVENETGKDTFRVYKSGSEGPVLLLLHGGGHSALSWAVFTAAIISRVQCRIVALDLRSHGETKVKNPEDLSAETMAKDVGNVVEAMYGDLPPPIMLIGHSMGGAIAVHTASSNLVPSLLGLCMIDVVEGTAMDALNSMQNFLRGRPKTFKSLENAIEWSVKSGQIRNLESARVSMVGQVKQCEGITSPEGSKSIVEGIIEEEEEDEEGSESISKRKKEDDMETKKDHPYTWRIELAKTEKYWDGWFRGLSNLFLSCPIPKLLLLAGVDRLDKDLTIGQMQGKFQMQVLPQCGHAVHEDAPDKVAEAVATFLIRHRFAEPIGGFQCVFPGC
SIAE primary – inhibitors of human sialic acid acetylesterase SIAE; Q9HAT2; SIAE FP-Rh probe binding, fluorescence polarization; inhibition, % at 9.66 µM; 370,000 compounds, 0.69% hits; AID 1053197;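 active = inhibition above a cutoff: mean of compounds within the control limits plus 3 SD of those, cut at about 17% in these data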;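 note: 0% = plate median of compound wells and 100% = probe without SIAE protein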
HTRA1 inhibitor – blocks human HTRA1 serine peptidase; recombinant HTRA1, FP-rhodamine activity-based probe, fluorescence polarization; 340,000 compounds, 0.5% hits; inhibition, % at 5.96 µM; AID 504803; in the data active = inhibition above about 36%;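 note: 0% = enzyme with DMSO and 100% = wells lacking enzyme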
An asterisk follows results filed as active; · = no result shown.

SMILES	ABHD4 inh	Fam108B inh	TCR CD3 inh	PME-1 inh	SIAE primary	HTRA1 inhibitor
Cc1nc2sccn2c1P(c1c(C)nc2sccn12)c1c(C)nc2sccn12	-12.4	0.2	3.1	6.0	17.4*	1.9
COc1cccc2sc(Nc3nc(-c4cc5ccccc5oc4=O)cs3)nc12	2.2	5.2	19.0*	10.9	-5.8	-20.6
CCCN(CC(=O)Nc1ccccc1C)C(=O)COC(=O)CSc1ccc([N+](=O)[O-])cc1	-1.6	0.7	11.2	28.1*	7.7	-9.8
Cc1ccc(O)c(C(=O)c2cc(C#N)c(=O)n(-c3nccs3)c2)c1	-1.1	7.6	-6.0	33.2*	-12.9	-15.9
COc1ccc2nc3cccc(OC)c3nc2c1	5.1	8.0	-10.0	-2.7	-9.4	4.4
CCCCC(=O)NC(c1ccccc1Cl)c1c(O)ccc2ccccc12 (configuration not stated)	-13.7	0.7	1.0	45.5*	-0.9	-15.2
C=CCn1c(COc2ccc(C)cc2)nnc1SCc1ccc([N+](=O)[O-])cc1	3.0	·	·	·	4.1	·
O=C(N=Nc1c(O)n(Cc2ccccc2)c2ccccc12)c1cc2ccccc2cc1O	8.9	1.4	10.8	51.1*	2.8	22.8
COc1ccc2c(c1)CC/C(=C\Nc1ccc3c(c1)OCO3)C2=O	17.9	12.0	-11.6	31.8*	9.8	11.9
CCOC(=O)CC[C@@H]1CC[C@]2(CCCN(C(=O)c3ccccc3)C2)O1	-1.3	·	·	·	13.6	·
O=C(O)c1cc(-c2ccc(/C=C3/SC(=S)N(Cc4ccccc4)C3=O)o2)ccc1Cl	3.9	·	-3.9	·	-0.6	-0.5
COC(=O)[C@]12C[C@H](CC(=O)N3CCN(C(=O)C4CC4)CC3)C(=O)N(CCc3ccc(OC)c(OC)c3)C1=C[C@H](C(C)(C)C)O[C@@H]2C	4.7	·	·	·	-5.4	·
CN1CCN(C(=O)Cn2c(=O)oc3cc(S(=O)(=O)NCc4ccccc4)ccc32)CC1	-1.1	-0.6	5.4	4.4	25.2*	2.3
COc1ccccc1/C=C/C=N/n1c(-c2cc(-c3ccccc3)n[nH]2)n[nH]c1=S	-7.4	2.2	-3.1	26.8*	-32.4	-34.8
COc1cccc(-c2nnc(Nc3nc4c(F)cccc4s3)o2)c1	1.4	9.2	6.8	43.8*	-4.2	1.2
Nc1[nH]c(C(=O)c2ccccc2)c(-c2ccc(Cl)cc2Cl)c1C(=O)NCCC1=CCCCC1	-6.2	·	·	·	-5.5	·
CC1CCN(C(=O)COc2cccc3c2CCN(Cc2ccccc2)C3=O)CC1	1.2	3.3	-4.1	2.9	17.4*	-8.9
CC(=O)Nc1ccc(C=NNc2ccc([N+](=O)[O-])cc2S(=O)(=O)Nc2ccccc2C(=O)O)cc1	-14.1	·	2.2	·	-8.7	-45.1
O=C1C(C=Nc2ccccc2O)=C(O)c2ccccc21	21.0	7.6	-0.7	-33.4	-2.1	-3.5
COc1cccc(/C=N/Nc2nc3ccccc3n3cnnc23)c1O	5.3	11.2	-0.4	29.0*	-1.8	13.7
Nc1nc2cc3c(cc2cc1C(=O)NCc1cccnc1)OCO3	5.3	·	-1.1	·	4.5	·
CCC1=NN(C(=O)c2ccc(Br)cc2)C(O)(c2ccccc2)C1 (configuration not stated)	0.3	1.8	10.9	3.7	-0.9	19.2
CCCC(=O)NC(c1ccccc1Cl)c1c(O)ccc2ccccc12 (configuration not stated)	-13.8	-0.2	1.1	60.5*	-9.6	-23.2
COc1ccc(S(=O)(=O)Nc2ccc(O)c3ccccc23)cc1	36.9*	4.3	-5.2	9.1	2.2	8.7
CC(C)C(=O)NC(c1ccco1)c1ccc2cccnc2c1O (configuration not stated)	8.8	2.7	-3.8	2.6	12.2	20.2
SMILES	ABHD4 inh	Fam108B inh	TCR CD3 inh	PME-1 inh	SIAE primary	HTRA1 inhibitor
COc1ccc(/C=C2\CN(Cc3ccccc3)C/C(=C\c3ccc(OC)c(O)c3)C2=O)cc1O	5.4	16.4	-1.9	26.6*	10.2	22.0
O=C(O)c1ccccc1-c1ccccc1C(=O)Nc1ccc(-c2nc3cc(Cl)ccc3o2)cc1	-65.6	-19.3	-9.5	31.1*	-40.4	-79.4
O=C(N/N=C/c1cccc(O)c1)c1cc(-c2ccccc2)nc2ccccc12	-56.2	-22.1	-2.1	-23.1	-34.0	-54.9
CCC(=O)OC1(C)C(=O)C=C2C=C(c3ccsc3)OC=C2C1=O (configuration not stated)	·	6.1	·	3.3	·	48.1*
CN(C)C(=O)c1cccc(-c2cccc(-c3nc(C(=O)NCc4ccccc4)cc4c3[C@@H](CCO)N(S(=O)C(C)(C)C)C4)c2)c1 (some centres not stated)	-5.0	·	6.4	·	-4.8	·
O=[N+]([O-])c1ccc2c(c1)N([O-])C1(CCCCC1)[N+]2=O	53.2*	·	3.7	·	12.7	·
CCN(CC)c1ccc(C=Nc2ccc(C)cc2C)c(O)c1	5.7	5.7	-0.5	3.7	10.4	5.4
COc1ccc(-c2nnn(CC(=O)N3CCN(c4ccc(F)cc4)CC3)n2)cc1	1.9	3.5	5.1	-2.6	-4.0	5.4
Cc1ccc(NS(=O)(=O)c2ccc(NC(=O)CSc3ccc(Cl)cc3)cc2)c(C)c1	-26.6	-3.8	23.3*	-13.6	-2.3	-30.9
CC(=O)Nc1cc(OC(C)=O)c2nonc2c1OC(C)=O	12.9	76.3*	2.6	63.3*	7.1	23.7
COC(=O)C1=C(C)N(Cc2ccccc2C(F)(F)F)C(=NCc2ccccc2)NC1c1cccc(F)c1 (configuration not stated)	4.0	·	3.4	·	-7.8	·
COC(=O)C1CN(Cc2ccccc2)CCS(=O)(=O)N1Cc1cn(Cc2cccc(Cl)c2)nn1 (configuration not stated)	3.9	·	·	·	-1.1	·
COC(=O)[C@H](C(C)C)N(CCc1cn(CC2CCCCC2)nn1)S(=O)(=O)c1ccccc1Br	2.2	·	·	·	-2.3	·
Cc1cc(N/N=C/c2ccccc2O)c2ccccc2n1	17.0	9.1	3.3	5.7	11.2	7.2
Cc1cccc(C(=O)NNC(=O)c2ccc3ccccc3c2)c1	8.5	·	5.8	·	9.7	-2.6
CCOC(=O)CSc1nc2cc3c(cc2cc1C#N)OCCO3	-3.1	-1.7	9.3	34.2*	-0.4	-0.8
CNC(=O)c1c(NC(=O)CS(=O)(=O)c2ccccc2)sc(C)c1C	-8.7	-1.9	1.2	2.0	5.0	-2.4
COc1cc(NC(=O)C2CCCN(S(=O)(=O)c3cccc4cccnc34)C2)cc(OC)c1 (configuration not stated)	-5.1	·	·	·	-5.9	·
COc1cc(-n2c(C)nc3cc(C(=O)N4CCN(C(C)=O)CC4)ccc32)cc(OC)c1OC	3.3	·	·	·	-5.1	·
CCN(CC)S(=O)(=O)c1ccc(Cl)c(NC(=O)COC(=O)c2cccn2C)c1	-0.1	-8.8	3.7	32.9*	5.7	-18.1
C[C@H]1[C@H](NC(=O)c2cccc(Cl)c2)CC[C@@]23CCCN2C(=O)CCC[C@@H]13	-0.3	·	·	·	-5.4	·
O=C1C(C2=C(O)c3ccccc3C2=O)=Nc2ccccc21	40.4*	15.7	-3.2	5.7	9.6	21.9
Cc1ccc2oc(C(=O)Nc3ccc(S(=O)(=O)Nc4onc(C)c4C)cc3)c(C)c2c1	4.8	0.0	1.6	-5.0	-9.5	2.6
Nc1ccc2oc(-c3cc(Br)ccc3Cl)nc2c1	·	4.9	·	27.6*	·	-1.4
C[C@@H]1OC(C2CCCCC2)N(C)[C@H]2C[C@H]3c4cc(N5CCOCC5)ccc4CCN3C[C@@H]12 (some centres not stated)	2.7	·	·	·	1.4	·
NC(=O)C1CCN(c2nc(-c3ccc(OCc4ccccc4)cc3)cs2)CC1	-11.6	·	·	·	3.6	·

Bioassay records as filed in PubChem BioAssay.
